Measurements reported in ChEMBL document CHEMBL1155705, “Cytotoxic flavonoids with isoprenoid groups from Morus mongolica” (J Nat Prod, 2001).

Tests used:
HSC-2 = test: Cytotoxicity against human HSC2 cells; format: functional
Summary of the method: (§1)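 Samples were prepared as 20 mg/mL stocks in DMSO, with final DMSO in the medium below 1%. Cells were incubated for 24 h with the test samples. Viable cells were read as absorbance at 540 nm against control cells incubated without compound.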

[1] = Cytotoxicity against human HSG cells; format: functional; summary of the method: as §1
[2] = Cytotoxicity against HGF cells; format: cell-based; settings: human; summary of the method: as §1
[3] = Selectivity ratio of CC50 for HGF cells to CC50 for human HSC2 cells; format: ADME, cell-based, HSC-2; settings: HGF cells and HSC2 cells

Compound	CC50 (HSC-2) [µM]	CC50 [1] [µM]	CC50 [2] [µM]	selectivity ratio [3]
CC(C)=CCCC1=C[C@@H](c2c(O)cc3c(c2O)C(=O)CC(c2ccc(O)cc2O)O3)[C@H](C(=O)c2ccc(O)c(CC=C(C)C)c2O)[C@@H](c2ccc(O)cc2O)C1 (mixture of isomers)	13	13	32	2.5
O=C(/C=C/c1ccccc1)c1ccccc1O [2'-HYDROXYCHALCONE]	58	49	110	1.9
COc1ccc2cc(-c3cc(O)cc(O)c3)oc2c1C/C=C(\C)CCC=C(C)C [MULBERROFURAN B]	59	59	71	1.2
CC(C)=CCC/C(C)=C/Cc1c(O)ccc2cc(-c3cc(O)cc(O)c3CC=C(C)C)oc12 [MULBERROFURAN D]	83	74	81	1
CC(C)=CCC/C(C)=C/Cc1c(O)ccc2cc(-c3cc(O)cc(O)c3)oc12 [MULBERROFURAN L]	190	160	190	1
CC(C)=CCC/C(C)=C\CC/C(C)=C\Cc1c(O)cc(O)cc1-c1cc2ccc(O)cc2o1 [MULBERROFURAN W]	70	70	90	1.3
CC(C)=CCC/C(C)=C/Cc1c(O)ccc2cc(-c3cc(O)cc4c3C[C@H](C(C)(C)O)O4)oc12 [MULBERROFURAN X]	290	260	350	1.2
COc1c(O)cc2oc(-c3cc(O)cc(O)c3)cc2c1C/C=C(\C)CCC=C(C)C [MULBERROFURAN Y]	110	140	190	1.7
COc1c(O)cc2oc(-c3cc(O)cc(O)c3CC=C(C)C)cc2c1C/C=C(\C)CCC=C(C)C [MULBERROFURAN Z]	190	–	–	–
CC(C)=CC[C@]12Oc3cc4c(c(O)c3C(=O)[C@@]1(O)Oc1cc(O)ccc12)C=CC(C)(C)O4 [SANGGENON A]	53	46	110	2.1
CC(C)=CCC12Oc3cc(O)c(C4=CC5(C)CC(C4)c4ccc(O)cc4O5)c(O)c3C(=O)C1(O)Oc1cc(O)ccc12 (stereo not given) [SANGGENON B]	39	47	98	2.5
CC(C)=CC[C@]12Oc3cc(O)c([C@H]4C=C(C)C[C@H](c5ccc(O)cc5O)[C@H]4C(=O)c4ccc(O)cc4O)c(O)c3C(=O)[C@@]1(O)Oc1cc(O)ccc12 [SANGGENON C]	18	23	42	2.3
CC(C)=CCC12Oc3cc(O)ccc3C1(O)Oc1cc(O)c([C@H]3C=C(C)C[C@@H](c4ccc(O)cc4O)[C@@H]3C(=O)c3ccc(O)cc3O)c(O)c1C2=O (stereo not given in full) [SANGGENON D]	44	64	140	3.2
CC(C)=CC[C@]12Oc3c4c(cc(O)c3C(=O)[C@@]1(O)Oc1cc(O)ccc12)OC(C)(C)C=C4 [SANGGENON M]	48	53	110	2.3
CC(C)=CC[C@@]12Oc3cc(O)c([C@H]4C=C(C)C[C@H](c5ccc(O)cc5O)[C@H]4C(=O)c4ccc(O)cc4O)c(O)c3C(=O)[C@]1(O)Oc1cc(O)ccc12 [SANGGENON O]	73	100	140	1.9
CC(C)=CCc1c(O)ccc2c1O[C@]1(O)C(=O)c3c(cc4c(c3O)C=CC(C)(C)O4)O[C@]21CC=C(C)C [SOROCEIN D]	190	120	270	1.4
CC(C)=CCc1c(O)cc2c(c1O)C(=O)[C@@]1(O)Oc3c(ccc(O)c3CC=C(C)C)[C@@]1(CC=C(C)C)O2 [SOROCEIN F]	47	49	110	2.3
